Results of several laboratories.
Protocols differ between the studies behind these lines.
Read-out: cell growth or viability

SMILES | cell line | test | conditions | IC50
CC1=C(O)C(=O)C=C2C1=CC=C1[C@@]2(C)CC[C@@]2(C)[C@@H]3C[C@](C)(C(=O)OCCCCCO)CC[C@]3(C)CC[C@]12C | AGS | MTT | 48 h | 430 nM
CCSC(=O)c1ncn2c(=O)n(C)nnc12 | U-87 MG | resazurin | 7 days | 64000 nM
Cc1cccc(-n2ncc(Br)c(Br)c2=O)c1 | PC-9 | resazurin | 96 h | 860 nM
COc1c(C)c(OS(=O)(=O)c2ccc3ccccc3c2)c(C)c(OS(=O)(=O)c2ccc3ccccc3c2)c1C(=O)/C=C/c1ccccc1 | KKU-M213 | SRB | 72 h | > 50000 nM
CC(=O)OCCOC(=O)[C@]1(C)CC[C@]2(C)CC[C@]3(C)C4=CC=C5C(=CC(=O)C(O)=C5C)[C@]4(C)CC[C@@]3(C)[C@@H]2C1 | AGS | MTT | 48 h | 430 nM
CCCCCCCCCCCC(=O)Oc1c(C)c(O)c(C(=O)/C=C/c2ccccc2)c(OC)c1C | KKU-M213 | SRB | 72 h | > 50000 nM
CC1=C(O)C(=O)C=C2C1=CC=C1[C@@]2(C)CC[C@@]2(C)[C@@H]3C[C@](C)(C(=O)OCCCn4ccc5ccccc54)CC[C@]3(C)CC[C@]12C | AGS | MTT | 48 h | 2100 nM
COc1cc(/C=C2\SC(=O)NC2=O)ccc1OCc1ccc(Cl)cc1Cl | MEF | MTT | 72 h | 8600 nM
O=C1NCCc2[nH]c(-c3ccncc3)cc21 | EKVX | – | – | > 10000 nM
COc1ccc(Br)cc1/C=C/C(=O)c1ccc(NC(C)=O)cc1 | MEF | MTT | 72 h | 1000 nM
C=C(C)C(=O)Nc1ccc(-c2c(-c3ccc(Oc4nccc(C)n4)c(F)c3)c3c(N)ncnc3n2C)cc1 | JMSU-1 | ATP luminescence | 96 h | 1060 nM
Cn1nnc2c(C(=O)N3CCCC3)ncn2c1=O | U-87 MG | resazurin | 7 days | 17000 nM
O=c1[nH]cc(S(=O)(=O)Nc2cccc(-c3nnc(-c4cccc(Cl)c4)o3)c2)c(=O)[nH]1 | PC-9 | MTT | 24 h | 1100 nM
CC1=C(O)C(=O)C=C2C1=CC=C1[C@@]2(C)CC[C@@]2(C)[C@@H]3C[C@](C)(C(=O)OCCCCCCO)CC[C@]3(C)CC[C@]12C | AGS | MTT | 48 h | 360 nM
CC(C)[C@H](N)c1nc2cc(-c3ccncc3F)sc2c(=O)[nH]1 | SHP77 | MTT | – | 760 nM
Cc1cnc(NC2CCOCC2)nc1-n1cnc(C(=O)NC(CN)c2cc(F)cc(Cl)c2)c1 (centres unmarked) | JVM13 | MTS | – | 2700 nM
CC1=C(O)C(=O)C=C2C1=CC=C1[C@@]2(C)CC[C@@]2(C)[C@@H]3C[C@](C)(C(=O)OCCCCCCCCO)CC[C@]3(C)CC[C@]12C | AGS | MTT | 48 h | 420 nM
C#CCSc1nc(Sc2nnnn2-c2ccccc2)c2nnn(Cc3ccc(OC)cc3)c2n1 | Raji | MTS | 6 days | 3320 nM
COCCCOC(=O)[C@]1(C)CC[C@]2(C)CC[C@]3(C)C4=CC=C5C(=CC(=O)C(O)=C5C)[C@]4(C)CC[C@@]3(C)[C@@H]2C1 | AGS | MTT | 48 h | 390 nM
C=CC(=O)Nc1cc(Nc2nccc(-c3cn(C4CC4)c4ccccc34)n2)c(OC)cc1N(C)CCN(C)C | PC-9 | ATP luminescence | 72 h | 4.1 nM
